Laboratory results reported in ChEMBL document CHEMBL3259544, “α-Ketoheterocycle inhibitors of fatty acid amide hydrolase: exploration of conformational constraints in the acyl side chain” (Bioorg Med Chem, 2014).
pIC50, pKi: −log10 of the molar value.

Experiments:
[1] = molecular target: T1, Neutral cholesterol ester hydrolase 1 (Mus musculus, UniProt Q8BLF1); test: Inhibition of mouse brain KIAA1363 incubated for 10 mins prior to rhodamine-tagged fluorophosphonate addition measured after 10 mins by SDS-PAGE
T1 sequence (Q8BLF1 whole entry): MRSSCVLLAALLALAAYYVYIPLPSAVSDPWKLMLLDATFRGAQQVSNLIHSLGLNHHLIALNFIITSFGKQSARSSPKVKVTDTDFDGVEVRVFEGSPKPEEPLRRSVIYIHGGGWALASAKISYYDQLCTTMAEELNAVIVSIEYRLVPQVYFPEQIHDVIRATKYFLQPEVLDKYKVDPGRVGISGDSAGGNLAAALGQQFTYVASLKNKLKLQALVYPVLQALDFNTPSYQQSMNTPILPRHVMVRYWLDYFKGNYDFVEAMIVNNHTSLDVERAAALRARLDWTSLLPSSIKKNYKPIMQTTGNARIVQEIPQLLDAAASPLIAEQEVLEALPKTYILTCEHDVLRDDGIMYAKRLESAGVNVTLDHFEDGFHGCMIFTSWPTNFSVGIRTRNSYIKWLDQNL
Outline: (§1)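 Mouse brain tissue was Dounce-homogenized in PBS pH 7.5, cleared at 1,400 g for 5 min, then split at 64,000 g for 45 min into soluble and membrane fractions. Proteome at 1 mg/mL in PBS was preincubated with inhibitor from DMSO stock for 10 min, then exposed to FP-rhodamine at 100 nM for 10 min at 25 °C. Gel bands were scanned and integrated relative to a DMSO control. IC50 came from dose-response curves, three trials per concentration.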

[2] = molecular target: T2, Fatty-acid amide hydrolase 1 (Rattus norvegicus, UniProt P97612); test: Inhibition of rat recombinant FAAH expressed in Escherichia coli using [14C]oleamide as substrate assessed as oleic acid formation by Dixon plot analysis
T2 sequence (P97612 whole entry): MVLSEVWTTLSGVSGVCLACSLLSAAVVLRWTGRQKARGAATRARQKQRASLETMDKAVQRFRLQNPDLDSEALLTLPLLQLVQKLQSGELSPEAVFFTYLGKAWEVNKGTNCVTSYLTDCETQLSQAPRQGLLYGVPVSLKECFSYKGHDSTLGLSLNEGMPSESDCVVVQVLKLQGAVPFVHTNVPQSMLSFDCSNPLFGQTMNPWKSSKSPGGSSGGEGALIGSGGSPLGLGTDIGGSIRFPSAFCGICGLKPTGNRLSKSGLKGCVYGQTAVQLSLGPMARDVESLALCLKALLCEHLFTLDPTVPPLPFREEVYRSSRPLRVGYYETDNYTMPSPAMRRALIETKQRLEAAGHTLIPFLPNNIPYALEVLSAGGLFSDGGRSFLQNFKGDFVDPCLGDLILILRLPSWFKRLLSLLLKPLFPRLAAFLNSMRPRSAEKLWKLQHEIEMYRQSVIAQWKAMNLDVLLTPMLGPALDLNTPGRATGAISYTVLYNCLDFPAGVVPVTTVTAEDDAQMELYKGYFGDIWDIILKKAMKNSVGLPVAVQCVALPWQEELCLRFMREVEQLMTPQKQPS

Mus musculus [3] = species on record: Mus musculus; test: Selectivity ratio of IC50 for mouse brain MAGL to mouse brain FAAH
[4] = molecular target: T3, Fatty-acid amide hydrolase 1 (Mus musculus, UniProt O08914); test: Inhibition of mouse brain FAAH incubated for 10 mins prior to rhodamine-tagged fluorophosphonate addition measured after 10 mins by SDS-PAGE; outline: as §1
T3 sequence (O08914 whole entry): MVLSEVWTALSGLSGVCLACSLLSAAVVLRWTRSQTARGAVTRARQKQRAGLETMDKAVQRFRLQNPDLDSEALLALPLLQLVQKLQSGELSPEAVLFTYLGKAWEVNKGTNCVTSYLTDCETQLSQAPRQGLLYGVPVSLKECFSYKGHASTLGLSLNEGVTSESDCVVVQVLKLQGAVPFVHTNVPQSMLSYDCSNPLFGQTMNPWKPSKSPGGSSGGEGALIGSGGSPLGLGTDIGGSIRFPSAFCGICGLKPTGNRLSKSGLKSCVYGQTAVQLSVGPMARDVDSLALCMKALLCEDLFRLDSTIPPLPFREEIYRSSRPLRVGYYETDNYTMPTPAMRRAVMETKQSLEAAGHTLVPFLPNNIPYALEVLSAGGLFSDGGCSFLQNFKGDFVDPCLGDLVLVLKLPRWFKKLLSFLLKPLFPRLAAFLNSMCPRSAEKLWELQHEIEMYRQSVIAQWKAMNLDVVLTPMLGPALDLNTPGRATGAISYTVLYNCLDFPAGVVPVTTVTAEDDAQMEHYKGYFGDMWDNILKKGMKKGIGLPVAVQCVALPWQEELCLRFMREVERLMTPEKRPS

Mus musculus [5] = species on record: Mus musculus; test: Selectivity ratio of IC50 for mouse brain KIAA1363 to mouse brain FAAH
Mus musculus [6] = species on record: Mus musculus; test: Selectivity ratio of IC50 for mouse brain ABHD6 to mouse brain FAAH
[7] = molecular target: T4, Monoacylglycerol lipase ABHD6 (Mus musculus, UniProt Q8R2Y0); test: Inhibition of mouse brain ABHD6 incubated for 10 mins prior to rhodamine-tagged fluorophosphonate addition measured after 10 mins by SDS-PAGE; type: tissue-based; outline: as §1
T4 sequence (Q8R2Y0 whole entry): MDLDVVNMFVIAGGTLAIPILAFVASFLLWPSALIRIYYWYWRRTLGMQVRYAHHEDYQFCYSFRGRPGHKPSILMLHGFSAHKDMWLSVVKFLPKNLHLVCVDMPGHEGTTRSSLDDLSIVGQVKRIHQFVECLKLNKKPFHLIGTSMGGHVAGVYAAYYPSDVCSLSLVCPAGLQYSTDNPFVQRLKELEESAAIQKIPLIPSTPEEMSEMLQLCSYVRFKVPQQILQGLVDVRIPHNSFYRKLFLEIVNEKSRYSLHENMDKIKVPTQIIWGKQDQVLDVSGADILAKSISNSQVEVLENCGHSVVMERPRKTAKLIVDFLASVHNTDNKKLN

Monoglyceride lipase = molecular target: T5, Monoglyceride lipase (Mus musculus, UniProt O35678); test: Inhibition of mouse brain MAGL incubated for 10 mins prior to rhodamine-tagged fluorophosphonate addition measured after 10 mins by SDS-PAGE; outline: as §1
T5 sequence (O35678 whole entry): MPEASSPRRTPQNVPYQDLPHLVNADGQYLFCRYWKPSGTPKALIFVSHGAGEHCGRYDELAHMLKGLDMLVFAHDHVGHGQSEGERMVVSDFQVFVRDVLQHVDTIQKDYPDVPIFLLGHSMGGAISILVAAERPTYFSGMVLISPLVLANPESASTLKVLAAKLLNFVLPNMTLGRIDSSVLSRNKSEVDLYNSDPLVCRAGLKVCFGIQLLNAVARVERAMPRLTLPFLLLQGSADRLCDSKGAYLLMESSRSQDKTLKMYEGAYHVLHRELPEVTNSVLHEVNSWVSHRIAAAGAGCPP

[8] = molecular target: T6, Fatty-acid amide hydrolase 1 (Homo sapiens, UniProt O00519); test: Reversible inhibition of FAAH (unknown origin)
T6 sequence (O00519 whole entry): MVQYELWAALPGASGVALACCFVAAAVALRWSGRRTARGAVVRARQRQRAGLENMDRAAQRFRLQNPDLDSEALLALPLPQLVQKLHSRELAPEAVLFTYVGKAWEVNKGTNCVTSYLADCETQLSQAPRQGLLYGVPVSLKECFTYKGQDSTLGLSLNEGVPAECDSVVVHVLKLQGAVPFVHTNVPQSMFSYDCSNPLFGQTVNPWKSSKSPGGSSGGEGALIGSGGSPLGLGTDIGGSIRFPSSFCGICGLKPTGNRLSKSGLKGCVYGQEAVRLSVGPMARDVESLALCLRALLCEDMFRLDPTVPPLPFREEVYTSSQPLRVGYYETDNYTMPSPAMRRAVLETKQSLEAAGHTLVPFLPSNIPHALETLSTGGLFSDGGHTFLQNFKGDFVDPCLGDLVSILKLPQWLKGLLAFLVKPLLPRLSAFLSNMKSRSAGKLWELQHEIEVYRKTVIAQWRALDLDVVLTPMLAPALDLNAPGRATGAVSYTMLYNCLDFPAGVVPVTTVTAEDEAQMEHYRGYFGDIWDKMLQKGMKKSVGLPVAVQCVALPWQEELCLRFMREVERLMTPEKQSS

O=C(c1ncc(-c2ccccn2)o1)[C@@H]1COc2cc(Oc3ccccc3)ccc2C1
pIC50 [1]: < 4.00 | pKi [2]: 7.57 | Ratio IC50 (Mus musculus [3]): > 200 | pIC50 [4]: 6.34 | Ratio IC50 (Mus musculus [5]): > 200 | Ratio IC50 (Mus musculus [6]): > 200 | pIC50 [7]: < 4.00 | pIC50 (Monoglyceride lipase): < 4.00

O=C(c1ncc(-c2ccccn2)o1)C1CCc2cc(Oc3ccccc3)ccc2O1 (single isomer, unassigned; enantiomer 2) [listing 1 of 2 here]
Ratio IC50 (Mus musculus [3]): > 200 | Ratio IC50 (Mus musculus [5]): > 200 | Ratio IC50 (Mus musculus [6]): > 200

O=C(c1ncc(-c2ccccn2)o1)[C@H]1CCc2cc(Oc3ccccc3)ccc2C1
pKi [2]: 8.36

COC(=O)c1cccc(-c2cnc(C(=O)[C@H]3COc4cc(Oc5ccccc5)ccc4C3)o2)n1
pKi [2]: 7.39

O=C(c1ncc(-c2ccccn2)o1)[C@@H]1COc2cc(OCc3ccccc3)ccc2C1
pKi [2]: 7.77

O=C(c1ncc(-c2ccccn2)o1)[C@@H]1COc2cc(-c3ccccc3)ccc2C1
pKi [2]: 7.96

O=C(c1ncco1)[C@@H]1COc2cc(-c3ccccc3)ccc2C1
pKi [2]: 7.49

COC(=O)c1cccc(-c2cnc(C(=O)C3CCc4cc(Oc5ccccc5)ccc4O3)o2)n1 (single isomer, unassigned; enantiomer 2)
pKi [2]: 6.68

COC(=O)c1cccc(-c2cnc(C(=O)C3CCc4cc(Oc5ccccc5)ccc4O3)o2)n1 (single isomer, unassigned; enantiomer 1)
pKi [2]: 7.03

COC(=O)c1cccc(-c2cnc(C(=O)[C@@H]3COc4cc(Oc5ccccc5)ccc4C3)o2)n1
pKi [2]: 6.48

O=C(c1ncco1)[C@@H]1COc2cc(OCc3ccccc3)ccc2C1
pKi [2]: 7.80

O=C(c1ncc(-c2ccccn2)o1)[C@H]1COc2cc(Oc3ccccc3)ccc2C1
pIC50 [1]: < 4.00 | pKi [2]: 7.74 | Ratio IC50 (Mus musculus [3]): > 200 | pIC50 [4]: 7.05 | Ratio IC50 (Mus musculus [5]): > 200 | Ratio IC50 (Mus musculus [6]): > 200 | pIC50 [7]: < 4.00 | pIC50 (Monoglyceride lipase): < 4.00

O=C(c1ncco1)C1CCc2cc(Oc3ccccc3)ccc2O1 (single isomer, unassigned; enantiomer 1)
pKi [2]: 7.77

O=C(c1ncco1)[C@H]1COc2cc(OCc3ccccc3)ccc2C1
pKi [2]: 7.70

O=C(c1ncc(-c2ccccn2)o1)C1CCc2cc(Oc3ccccc3)ccc2O1 (single isomer, unassigned) [listing 1 of 2 here]
pIC50 [1]: < 4.00 | pKi [2]: 7.44 | pIC50 [4]: 7.15 | pIC50 [7]: < 4.00 | pIC50 (Monoglyceride lipase): < 4.00

O=C(c1ncco1)C1CCc2cc(Oc3ccccc3)ccc2O1 (single isomer, unassigned; enantiomer 2)
pKi [2]: 7.51

CCCCCCC(C)OC(=O)C(Br)C(C)=O (configuration not stated)
pKi [8]: 6.10

O=C(c1ncc(-c2ccccn2)o1)[C@H]1COc2cc(-c3ccccc3)ccc2C1
pKi [2]: 7.64

O=C(c1ncc(-c2ccccn2)o1)[C@H]1COc2cc(OCc3ccccc3)ccc2C1
pKi [2]: 7.74

O=C(c1ncc(-c2ccccn2)o1)C1CCc2cc(Oc3ccccc3)ccc2O1 (single isomer, unassigned) [listing 2 of 2 here]
Ratio IC50 (Mus musculus [3]): > 200 | Ratio IC50 (Mus musculus [5]): > 200 | Ratio IC50 (Mus musculus [6]): > 200

O=C(c1ncc(I)o1)[C@H]1COc2cc(Oc3ccccc3)ccc2C1
pKi [2]: 7.70

O=C(c1ncc(-c2ccccn2)o1)C1COc2cc(OCc3ccccc3)ccc2C1 (racemic)
pKi [2]: 7.77

O=C(c1ncco1)[C@H]1COc2cc(-c3ccccc3)ccc2C1
pKi [2]: 7.70

O=C(c1ncc(-c2ccccn2)o1)C1CCc2cc(Oc3ccccc3)ccc2O1 (single isomer, unassigned; enantiomer 2) [listing 2 of 2 here]
pIC50 [1]: < 4.00 | pKi [2]: 6.92 | pIC50 [4]: 7.30 | pIC50 [7]: < 4.00 | pIC50 (Monoglyceride lipase): < 4.00

O=C(c1ncco1)C1COc2cc(Oc3ccccc3)ccc2C1 (racemic)
pKi [2]: 7.48

O=C(c1ncc(I)o1)[C@@H]1COc2cc(Oc3ccccc3)ccc2C1
pKi [2]: 7.51
